A short description of data set [1]: Plasma clearance in dog. It counts as ADME, organism-based, Canis lupus familiaris.
Data set [2] in a line: Oral bioavailability in dog. The note with it: in vivo. The format is ADME, organism-based, Canis lupus familiaris.
The nature of data set [3]: Intrinsic clearance in human hepatocytes at 1 uM by LC-MS/MS method. The format is ADME, cell-based, Hepatocyte. The note with it: read-out: CLH.
Data set [4] concerns Human immunodeficiency virus 1. The data set can be described thus: Resistance index, ratio of IC50 for antiviral activity against HIV1 expressing integrase E92Q mutant to IC50 for antiviral activity against HIV1 expressing wild type integrase. The format is functional. The method in brief: (§1)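 Fold shift computed as the inflection point (IP) against mutant HIV-1 divided by the IP against wild-type virus. Both IPs come from a kinetic HIV replication (viral kinetics) potency assay run in 50% normal human serum (NHS).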

A short description of data set [5]: Oral bioavailability in rat. The format is ADME, organism-based. As to conditions: in vivo.
Data set [6] concerns Human immunodeficiency virus 1. Nature of the data set: Antiviral activity against HIV1 infected in human MT4 cells expressing GFP incubated for 48 to 72 hrs in absence of 50% normal human serum by multiple round viral replication kinetics assay. It counts as functional.
Data set [7] in a line: Plasma clearance in rat. It counts as ADME, organism-based.
The subject of data set [8] is Human immunodeficiency virus 1. Nature of the data set: Resistance index, ratio of IC50 for antiviral activity against HIV1 expressing integrase Q148R mutant to IC50 for antiviral activity against HIV1 expressing wild type integrase. It counts as functional. A digest of the protocol: as §1
The test system of data set [9] is Human immunodeficiency virus 1. Nature of the data set: Antiviral activity against HIV1 infected in human MT4 cells expressing GFP incubated for 48 to 72 hrs in presence of 50% normal human serum by multiple round viral replication kinetics assay. It counts as functional.
For data set [10], the system named is Human immunodeficiency virus 1. The data set can be described thus: Resistance index, ratio of IC50 for antiviral activity against HIV1 expressing integrase Y143R mutant to IC50 for antiviral activity against HIV1 expressing wild type integrase. The format is functional. The method in brief:
as §1

Regarding `CC(C)n1c(C(=O)N(C)C)c2c(c(O)c1=O)C(=O)N(Cc1ccc(F)c(Cl)c1)CC2`, the clearance (as a rule, a measure of how efficiently the substance is removed, as volume per time) was determined as 2.2 mL/min/kg in [1] and 2.3 mL/min/kg in [7]. For the same molecule, the figures for the bioavailability in [2] and in [5] were 44% and 29%, respectively. For the same molecule, in [3], the CLint scaled at 1 µM was < 20 mL/min/kg. The “Ratio IC50” value in [4] is 1; in [8] it was 1; in [10], 2. Also, the results for the IP in data set [6] and in data set [9] were 6 nM and 53 nM, respectively.

Source of the values: ChEMBL document CHEMBL3621084, “Discovery of 2-Pyridinone Aminals: A Prodrug Strategy to Advance a Second Generation of HIV-1 Integrase Strand Transfer Inhibitors” (J Med Chem, 2015).
